Our source for the Ki and inhibition values is ChEMBL document CHEMBL4680130, “Substituted 4-phenylthiazoles: Development of potent and selective A, A and dual A/A adenosine receptor antagonists” (Eur J Med Chem, 2020).

The target in assay [1] is T1, Adenosine receptor A3 (Homo sapiens, UniProt P0DMS8).
T1 sequence (P0DMS8 whole entry): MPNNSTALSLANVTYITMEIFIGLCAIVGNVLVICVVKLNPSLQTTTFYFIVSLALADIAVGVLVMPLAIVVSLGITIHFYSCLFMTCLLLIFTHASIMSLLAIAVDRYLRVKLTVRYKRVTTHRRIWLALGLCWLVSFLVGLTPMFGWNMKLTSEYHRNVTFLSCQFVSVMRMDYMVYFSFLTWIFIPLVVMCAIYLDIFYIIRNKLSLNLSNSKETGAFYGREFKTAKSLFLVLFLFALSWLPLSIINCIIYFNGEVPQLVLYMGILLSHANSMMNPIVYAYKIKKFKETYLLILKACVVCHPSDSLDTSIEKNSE
Nature of the assay: Displacement of [3H]PSB-11 from human adenosine receptor A3 expressed in CHO cell membranes incubated for 60 mins by radioligand competition assay. More on the design: species or system Cell membrane.

Assay [2] addresses T2, Adenosine receptor A1 (Rattus norvegicus, UniProt P25099).
T2 sequence (P25099 whole entry): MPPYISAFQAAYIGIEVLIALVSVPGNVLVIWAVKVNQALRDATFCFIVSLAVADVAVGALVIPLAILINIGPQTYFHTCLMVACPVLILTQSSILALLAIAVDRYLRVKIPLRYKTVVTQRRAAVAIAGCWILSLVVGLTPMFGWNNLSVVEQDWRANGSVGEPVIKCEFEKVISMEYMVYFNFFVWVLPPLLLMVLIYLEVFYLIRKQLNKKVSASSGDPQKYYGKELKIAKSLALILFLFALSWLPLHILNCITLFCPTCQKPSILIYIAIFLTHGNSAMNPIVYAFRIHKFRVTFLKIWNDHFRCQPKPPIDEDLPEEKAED
Nature of the assay: Displacement of [3H]CCPA from adenosine receptor A1 in rat brain cortex membranes incubated for 90 mins by radioligand competition assay. The format is cell membranes, Cell membrane.

In assay [3] the target is T3, Adenosine receptor A1 (Rattus norvegicus) (UniProt P25099).
T3 sequence (whole entry): T2 sequence (P25099 whole entry)
Nature of the assay: Displacement of [3H]CCPA from adenosine receptor A1 in rat brain cortex membranes at 0.1 uM incubated for 90 mins by radioligand competition assay. The note with it: Cell membrane, filed as antagonist. The method, boiled down: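 A1 competition binding with [3H]CCPA, 0.5 nM. Membranes: CHO cells expressing human A1, or rat brain cortex. Membranes preincubated 20 min with adenosine deaminase (2 U/mL per mg protein). Incubation 90 min at rt in 50 mM Tris-HCl pH 7.4 with 2.5% final DMSO. Nonspecific binding defined by 10 µM 2-chloroadenosine. GF/B filtration, scintillation counting.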

Assay [4] has as its target Adenosine receptor A2a (Homo sapiens, UniProt P29274). Nature of the assay: Displacement of [3H]MSX2 from human adenosine receptor A2A expressed in HEK293 cell membranes incubated for 30 mins by radioligand competition assay. More on the design: species or system Cell membrane.
Assay [5] deals with Adenosine receptor A2a (Rattus norvegicus, UniProt P30543). Nature of the assay: Displacement of [3H]MSX2 from adenosine receptor A2A in rat brain striatum membranes incubated for 30 mins by radioligand competition assay. The format is cell membranes, Cell membrane.
Chain of Adenosine receptor A2a (Rattus norvegicus, UniProt P30543) (P30543 whole entry): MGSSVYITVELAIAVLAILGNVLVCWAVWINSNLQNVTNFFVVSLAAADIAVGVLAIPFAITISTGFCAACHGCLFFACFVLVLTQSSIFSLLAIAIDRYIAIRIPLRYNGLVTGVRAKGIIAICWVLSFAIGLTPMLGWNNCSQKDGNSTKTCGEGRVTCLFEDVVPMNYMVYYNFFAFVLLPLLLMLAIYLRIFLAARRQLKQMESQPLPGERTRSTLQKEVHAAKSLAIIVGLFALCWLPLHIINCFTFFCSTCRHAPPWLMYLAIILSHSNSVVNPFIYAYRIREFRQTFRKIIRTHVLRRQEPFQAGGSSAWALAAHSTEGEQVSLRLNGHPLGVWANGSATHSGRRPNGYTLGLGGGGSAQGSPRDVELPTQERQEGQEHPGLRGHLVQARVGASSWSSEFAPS
For assay [6], the target named is T4, Adenosine receptor A2b (Homo sapiens, UniProt P29275).
T4 sequence (P29275 whole entry): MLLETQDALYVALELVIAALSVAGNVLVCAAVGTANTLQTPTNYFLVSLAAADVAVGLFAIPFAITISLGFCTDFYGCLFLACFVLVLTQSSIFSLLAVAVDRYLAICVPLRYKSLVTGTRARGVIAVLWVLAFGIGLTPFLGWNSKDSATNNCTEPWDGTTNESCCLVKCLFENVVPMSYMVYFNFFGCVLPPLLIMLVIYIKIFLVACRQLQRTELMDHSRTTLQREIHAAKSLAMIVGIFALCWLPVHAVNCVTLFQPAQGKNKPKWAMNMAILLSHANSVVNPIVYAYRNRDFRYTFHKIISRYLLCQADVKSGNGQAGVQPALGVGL
Nature of the assay: Displacement of [3H]PSB-603 from human adenosine receptor A2B expressed in CHO cell membranes incubated for 75 mins by radioligand competition assay. Further details: species or system Cell membrane.

Assay [7] concerns the target Adenosine receptor A2a (Rattus norvegicus) (UniProt P30543). Nature of the assay: Displacement of [3H]MSX2 from adenosine receptor A2A in rat brain striatum membranes at 0.1 uM incubated for 30 mins by radioligand competition assay relative to control. The settings on record: Cell membrane. The method, boiled down:
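A2A binding, [3H]MSX-2 1.0 nM. Membranes: rat brain striatum, or HEK293 cells expressing human A2A. Adenosine deaminase preincubation 20 min, then 30 min at rt in 50 mM Tris-HCl pH 7.4 with 2.5% DMSO. Nonspecific binding defined by 50 µM NECA. GF/B filtration, scintillation counting. Single-concentration percent inhibition, ≥3 experiments in duplicate or triplicate.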

The target of assay [8] is T5, Adenosine receptor A1 (Homo sapiens, UniProt P30542).
T5 sequence (P30542 whole entry): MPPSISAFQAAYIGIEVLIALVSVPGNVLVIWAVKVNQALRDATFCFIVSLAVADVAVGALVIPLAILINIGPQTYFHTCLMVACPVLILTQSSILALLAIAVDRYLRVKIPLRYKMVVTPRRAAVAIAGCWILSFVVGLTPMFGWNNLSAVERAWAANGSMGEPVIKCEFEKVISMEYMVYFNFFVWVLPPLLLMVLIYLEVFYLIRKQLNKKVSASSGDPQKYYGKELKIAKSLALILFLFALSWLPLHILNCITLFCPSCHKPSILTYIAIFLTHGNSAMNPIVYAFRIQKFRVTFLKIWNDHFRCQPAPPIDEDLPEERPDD
Nature of the assay: Displacement of [3H]CCPA from human adenosine receptor A1 expressed in CHO cell membranes incubated for 90 mins by radioligand competition assay. More on the design: species or system Cell membrane.

For assay [9], the target named is T6, Adenosine receptor A3 (Rattus norvegicus) (UniProt P28647).
T6 sequence (whole entry): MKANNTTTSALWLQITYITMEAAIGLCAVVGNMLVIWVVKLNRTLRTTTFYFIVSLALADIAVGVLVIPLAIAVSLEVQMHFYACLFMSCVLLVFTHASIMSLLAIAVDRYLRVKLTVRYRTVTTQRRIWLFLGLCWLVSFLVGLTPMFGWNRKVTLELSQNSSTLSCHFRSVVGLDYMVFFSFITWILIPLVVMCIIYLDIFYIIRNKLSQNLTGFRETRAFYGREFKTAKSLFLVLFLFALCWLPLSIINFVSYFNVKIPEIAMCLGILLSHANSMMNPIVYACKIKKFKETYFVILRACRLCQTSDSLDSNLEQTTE
Nature of the assay: Displacement of [3H]NECA from rat adenosine receptor A3 expressed in CHO cell membranes at 0.1 uM incubated for 60 mins by radioligand competition assay relative to control. The note with it: Cell membrane. The method, boiled down: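 CHO membranes expressing rat A3, [3H]NECA 10 nM. Nonspecific binding defined by 100 µM R-PIA. Preincubated 20 min with adenosine deaminase, then 60 min at rt in 50 mM Tris-HCl pH 7.4 with 2.5% DMSO. GF/B filtration, scintillation counting.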

The target of assay [10] is T7, Adenosine receptor A3 (Rattus norvegicus, UniProt P28647).
T7 sequence (P28647 whole entry): T6 sequence (whole entry)
Nature of the assay: Displacement of [3H]NECA from rat adenosine receptor A3 expressed in CHO cell membranes incubated for 60 mins by radioligand competition assay. Further details: species or system Cell membrane.

The target of assay [11] is T8, Adenosine receptor A2b (Homo sapiens) (UniProt P29275).
T8 sequence (whole entry): T4 sequence (P29275 whole entry)
Nature of the assay: Displacement of [3H]PSB-603 from human adenosine receptor A2B expressed in CHO cell membranes at 0.1 uM incubated for 75 mins by radioligand competition assay relative to control. The note with it: Cell membrane. The method, boiled down: (§1)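 CHO membranes expressing human or rat A2B, [3H]PSB-603 0.3 nM. Nonspecific binding defined by 10 µM DPCPX. Preincubated 20 min with adenosine deaminase, then 75 min at rt in Tris-HCl pH 7.4 with 2.5% DMSO. Filters washed with ice-cold 50 mM Tris-HCl containing 0.1% BSA; scintillation counting.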

Assay [12] has as its target T9, Adenosine receptor A2b (Rattus norvegicus, UniProt P29276).
T9 sequence (P29276 whole entry): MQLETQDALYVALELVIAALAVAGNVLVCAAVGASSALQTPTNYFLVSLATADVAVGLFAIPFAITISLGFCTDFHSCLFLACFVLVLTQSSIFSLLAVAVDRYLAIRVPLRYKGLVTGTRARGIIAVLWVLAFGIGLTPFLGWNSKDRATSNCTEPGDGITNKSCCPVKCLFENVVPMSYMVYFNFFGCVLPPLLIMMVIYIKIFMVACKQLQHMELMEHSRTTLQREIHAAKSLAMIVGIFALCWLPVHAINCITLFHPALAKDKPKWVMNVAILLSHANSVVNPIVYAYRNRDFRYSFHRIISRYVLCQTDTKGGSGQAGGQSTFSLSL
Nature of the assay: Displacement of [3H]PSB-603 from rat adenosine receptor A2B expressed in CHO cell membranes incubated for 75 mins by radioligand competition assay. More on the design: species or system Cell membrane. The method, boiled down: as §1

Each structure is given as a SMILES string. A value given as a limit tells only on which side of the number the result lay.

Chain of Adenosine receptor A2a (Rattus norvegicus) (P30543 whole entry): as the sequence (P30543 whole entry) above
Chain of Adenosine receptor A2a (Homo sapiens, UniProt P29274) (P29274 whole entry): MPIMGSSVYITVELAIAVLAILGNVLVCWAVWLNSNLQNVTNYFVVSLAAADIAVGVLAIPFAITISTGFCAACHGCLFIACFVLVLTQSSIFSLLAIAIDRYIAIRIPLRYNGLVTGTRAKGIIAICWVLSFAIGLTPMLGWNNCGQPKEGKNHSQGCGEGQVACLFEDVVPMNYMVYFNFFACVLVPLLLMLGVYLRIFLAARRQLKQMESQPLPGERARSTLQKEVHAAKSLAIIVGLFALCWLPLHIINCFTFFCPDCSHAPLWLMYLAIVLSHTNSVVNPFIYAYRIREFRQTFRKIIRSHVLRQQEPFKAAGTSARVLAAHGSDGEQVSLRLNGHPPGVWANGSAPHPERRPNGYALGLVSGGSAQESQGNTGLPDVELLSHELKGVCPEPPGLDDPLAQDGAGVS

As to `COc1ccc(C(=O)Nc2nc(-c3ccccc3)c(-c3nc4ccccc4c(=O)n3-c3ccc(C)cc3)s2)cc1`, the inhibition constant Ki was 27.8 nM in assay [1]; greater than 1000 nM in assay [2]; greater than 1000 nM in [4]; greater than 1000 nM in [5]; greater than 100 nM in [6]; greater than 1000 nM in [8]. This compound also returned a Ki in assay [10] greater than 10000 nM. Besides, the inhibition in [3] is 25%; in [7], 15%; in assay [9], 15%; in [11], 2%.
As to `COc1ccc(C(=O)Nc2nc(-c3ccccc3)c(C(=O)c3ccc(Cl)cc3)s2)cc1`, the Ki was greater than 1000 nM in assay [1]; 1.01 nM in assay [2]; greater than 1000 nM in assay [4]; greater than 1000 nM in assay [5]; greater than 100 nM in [12]; greater than 100 nM in [6]. Also, the Ki in assay [8] is 32.3 nM; in assay [10], greater than 10000 nM. Besides, in [7], the inhibition came out at 12%.
With `O=C(Nc1nc(-c2ccccc2)c(-c2nc3ccccc3c(=O)n2-c2ccc(Cl)cc2)s1)c1ccccc1`, the inhibition constant (Ki) was 83.3 nM in assay [1]; greater than 1000 nM in [2]; greater than 1000 nM in assay [4]; greater than 1000 nM in [5]; greater than 100 nM in [6]; greater than 1000 nM in assay [8]. Besides, the inhibition constant Ki in assay [10] was greater than 10000 nM. Also, the inhibition was 16% in assay [3], 7% in [7], 22% in assay [9] and 12% in assay [11].
